Source: ChEMBL document CHEMBL4689842, “EUbOPEN Chemogenomics Library wave 1” (2021)

Tested on: HEK-293T
Test: Multiplex assay against HEK293T;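 as to Population Tubulin-Different-Phenotype (%): share of the cells with healthy nuclei that show this phenotype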
Assay type: toxicity, cell-based
Conditions: human
Outline: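 On a CQ1 microscope at 37°C and 5% CO2, live cells were imaged after compound addition. They had been stained at seeding with Hoechst33342, BioTracker Green Microtubule Cytoskeleton Dye, MitoTracker Red and Annexin V Alexa Fluor 680. CellPathfinder machine-learning gating assigned cells to Hoechst high-intensity objects or normal cells, normal cells to healthy, pyknosed or fragmented nuclei, and pyknosed cells to mitotic or apoptotic. Tubulin, mitochondrial-mass and membrane-permeability phenotypes are per cents of healthy-nucleus cells.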

[1] = 12 h, 1 µM, compound concentration 1 uM, replicate 1
[2] = 12 h, 1 µM, compound concentration 1 uM, replicate 2
[3] = 12 h, 10 µM, compound concentration 10 uM, replicate 1
[4] = 12 h, 10 µM, compound concentration 10 uM, replicate 2
[5] = 24 h, 1 µM, compound concentration 1 uM, replicate 1
[6] = 24 h, 1 µM, compound concentration 1 uM, replicate 2
[7] = 24 h, 10 µM, compound concentration 10 uM, replicate 1
[8] = 24 h, 10 µM, compound concentration 10 uM, replicate 2
[9] = 48 h, 1 µM, compound concentration 1 uM, replicate 1
[10] = 48 h, 1 µM, compound concentration 1 uM, replicate 2
[11] = 48 h, 10 µM, compound concentration 10 uM, replicate 1
[12] = 48 h, 10 µM, compound concentration 10 uM, replicate 2

Compound: Nc1ccc(C(=O)Nc2cccc(-c3nc(N4CCOCC4)c4oc5ncccc5c4n3)c2)cn1
- Population Apoptotic (%) [1]: 66%
- Population Fragmented Nuclei (%) [1]: 24%
- Population Healthy Nuclei (%) [1]: 15%
- Population Hoechst High Intensity Objects (%) [1]: 19%
- Population Mitochondria Different-Phenotype (%) [1]: 94%
- Population Mitotic Cells (%) [1]: 33%
- Population Normal (%) [1]: 80%
- Population Pyknosed Nuclei (%) [1]: 60%
- Population Tubulin-Different-Phenotype (%) [1]: 94%
- Population Apoptotic (%) [2]: 34%
- Population Fragmented Nuclei (%) [2]: 8%
- Population Healthy Nuclei (%) [2]: 10%
- Population Hoechst High Intensity Objects (%) [2]: 8%
- Population Mitochondria Different-Phenotype (%) [2]: 46%
- Population Mitotic Cells (%) [2]: 65%
- Population Normal (%) [2]: 91%
- Population Pyknosed Nuclei (%) [2]: 81%
- Population Tubulin-Different-Phenotype (%) [2]: 80%
- Total Cell Count [2]: 149
- Population Apoptotic (%) [3]: 83%
- Population Fragmented Nuclei (%) [3]: 44%
- Population Healthy Nuclei (%) [3]: 5%
- Population Hoechst High Intensity Objects (%) [3]: 25%
- Population Mitochondria Different-Phenotype (%) [3]: 100%
- Population Mitotic Cells (%) [3]: 16%
- Population Normal (%) [3]: 74%
- Population Pyknosed Nuclei (%) [3]: 49%
- Population Tubulin-Different-Phenotype (%) [3]: 76%
- Total Cell Count [3]: 385
- Population Apoptotic (%) [4]: 53%
- Population Fragmented Nuclei (%) [4]: 15%
- Population Healthy Nuclei (%) [4]: 13%
- Population Hoechst High Intensity Objects (%) [4]: 8%
- Population Mitochondria Different-Phenotype (%) [4]: 75%
- Population Mitotic Cells (%) [4]: 46%
- Population Normal (%) [4]: 91%
- Population Pyknosed Nuclei (%) [4]: 70%
- Population Tubulin-Different-Phenotype (%) [4]: 70%
- Total Cell Count [4]: 330
- Population Apoptotic (%) [5]: 64%
- Population Fragmented Nuclei (%) [5]: 22%
- Population Healthy Nuclei (%) [5]: 17%
- Population Hoechst High Intensity Objects (%) [5]: 19%
- Population Mitochondria Different-Phenotype (%) [5]: 95%
- Population Mitotic Cells (%) [5]: 35%
- Population Normal (%) [5]: 80%
- Population Pyknosed Nuclei (%) [5]: 59%
- Population Tubulin-Different-Phenotype (%) [5]: 90%
- Total Cell Count [5]: 147
- Population Apoptotic (%) [6]: 40%
- Population Fragmented Nuclei (%) [6]: 3%
- Population Healthy Nuclei (%) [6]: 37%
- Population Hoechst High Intensity Objects (%) [6]: 8%
- Population Mitochondria Different-Phenotype (%) [6]: 68%
- Population Mitotic Cells (%) [6]: 59%
- Population Normal (%) [6]: 91%
- Population Pyknosed Nuclei (%) [6]: 58%
- Population Tubulin-Different-Phenotype (%) [6]: 96%
- Total Cell Count [6]: 171
- Population Apoptotic (%) [7]: 80%
- Population Fragmented Nuclei (%) [7]: 45%
- Population Healthy Nuclei (%) [7]: 7%
- Population Hoechst High Intensity Objects (%) [7]: 21%
- Population Mitochondria Different-Phenotype (%) [7]: 100%
- Population Mitotic Cells (%) [7]: 19%
- Population Normal (%) [7]: 78%
- Population Pyknosed Nuclei (%) [7]: 47%
- Population Tubulin-Different-Phenotype (%) [7]: 79%
- Total Cell Count [7]: 389
- Population Apoptotic (%) [8]: 67%
- Population Fragmented Nuclei (%) [8]: 15%
- Population Healthy Nuclei (%) [8]: 15%
- Population Hoechst High Intensity Objects (%) [8]: 8%
- Population Mitochondria Different-Phenotype (%) [8]: 81%
- Population Mitotic Cells (%) [8]: 32%
- Population Normal (%) [8]: 91%
- Population Pyknosed Nuclei (%) [8]: 69%
- Population Tubulin-Different-Phenotype (%) [8]: 50%
- Total Cell Count [8]: 315
- Population Apoptotic (%) [9]: 67%
- Population Fragmented Nuclei (%) [9]: 27%
- Population Healthy Nuclei (%) [9]: 31%
- Population Hoechst High Intensity Objects (%) [9]: 20%
- Population Mitochondria Different-Phenotype (%) [9]: 82%
- Population Mitotic Cells (%) [9]: 32%
- Population Normal (%) [9]: 79%
- Population Pyknosed Nuclei (%) [9]: 40%
- Population Tubulin-Different-Phenotype (%) [9]: 86%
- Total Cell Count [9]: 183
- Population Apoptotic (%) [10]: 61%
- Population Fragmented Nuclei (%) [10]: 6%
- Population Healthy Nuclei (%) [10]: 55%
- Population Hoechst High Intensity Objects (%) [10]: 8%
- Population Mitochondria Different-Phenotype (%) [10]: 49%
- Population Mitotic Cells (%) [10]: 38%
- Population Normal (%) [10]: 91%
- Population Pyknosed Nuclei (%) [10]: 38%
- Population Tubulin-Different-Phenotype (%) [10]: 92%
- Total Cell Count [10]: 187
- Population Apoptotic (%) [11]: 75%
- Population Fragmented Nuclei (%) [11]: 51%
- Population Healthy Nuclei (%) [11]: 10%
- Population Hoechst High Intensity Objects (%) [11]: 28%
- Population Mitochondria Different-Phenotype (%) [11]: 97%
- Population Mitotic Cells (%) [11]: 24%
- Population Normal (%) [11]: 71%
- Population Pyknosed Nuclei (%) [11]: 38%
- Population Tubulin-Different-Phenotype (%) [11]: 60%
- Total Cell Count [11]: 484
- Population Apoptotic (%) [12]: 73%
- Population Fragmented Nuclei (%) [12]: 17%
- Population Healthy Nuclei (%) [12]: 18%
- Population Hoechst High Intensity Objects (%) [12]: 8%
- Population Mitochondria Different-Phenotype (%) [12]: 84%
- Population Mitotic Cells (%) [12]: 26%
- Population Normal (%) [12]: 91%
- Population Pyknosed Nuclei (%) [12]: 64%
- Population Tubulin-Different-Phenotype (%) [12]: 55%
- Total Cell Count [12]: 304
